# Source: article PMC8220551 (International Journal of Pharmaceutics: X, 2021)
# Test: Permeation study in Kerski diffusion cells with PermeaPad biomimetic barrier
# Format: in vitro ADME
# Details: in the investigated time interval (up to 60 min), pH 7.4, 37 °C
# Summary of the method: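 Drug-loaded minitablets, composite films or solutions (0.2 mg per 0.64 cm2) placed in donor; composites applied to buffer-moistened membrane. Acceptor: 10 mM dipotassium hydrogen phosphate, pH 7.4, stirred 350 rpm, 37 °C. Samples at 5, 10, 15, 20, 25, 30, 40, 50, 60 min with medium replacement. Quantified by HPLC with fluorescence detection (excitation 278 nm); mean ± SD, n = 3.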
structure (smiles),measurement,value
"NC(=O)CC[C@@H]1NC(=O)[C@H](Cc2ccccc2)NC(=O)[C@H](Cc2ccc(O)cc2)NC(=O)CCSSC[C@@H](C(=O)N2CCC[C@H]2C(=O)N[C@H](CCCN=C(N)N)C(=O)NCC(N)=O)NC(=O)[C@H](CC(N)=O)NC1=O [DDAVP, 1-desamino-8-D-arginin-vasopressin]",cumulative drug concentration permeated,~2.6 μg/cm^2
